Experimental data gathered from unrelated publications.
Target: BDNF/NT-3 growth factors receptor (NTRK2, Homo sapiens, UniProt Q16620)

C[C@H]1CCN(c2nccc(-c3cnn4ncccc34)n2)C1 gave a remaining binding of 61% (binding; 1 µM).
For CN(C)CC#Cc1ccc(OCCCc2sc(N3CCc4cccc(C(=O)Nc5nc6ccccc6s5)c4C3)nc2C(=O)O)c(F)c1, the remaining binding was 100% (cell-free assay; competition with immobilised ligand; 1 µM).
For O=C(NCCCN1CCOCC1)c1ccc(Nc2nccc(-c3cc4ccccc4s3)n2)cc1, the remaining binding was 69% (binding; competition with immobilised ligand; 1 µM).
FC(F)(F)Oc1cccc(-c2cnc3ccc(-c4ccncc4)nn23)c1 gave a remaining binding of 8.9% (cell-free assay; competition with immobilised ligand; 5 µM).
CNC(=O)[C@@H]1CC[C@@H](n2c(-c3ccc4cnccc4c3)nc3ccc(C(=O)NCc4cccc(C(N)=O)c4)cc32)C1 gave a remaining binding of 100% (binding; competition with immobilised ligand; 1 µM).
O=C(O)[C@@H]1[C@@H](Cn2nnc3ccccc3c2=O)CC[C@H]1C(=O)c1ccc(OCCC2CCOCC2)cc1 gave a remaining binding of 93% (cell-free assay; competition with immobilised ligand; 1 µM).
F[C@@H]1CCN(c2nccc(-c3cnn4ncccc34)n2)C1 has a remaining binding of 100% (binding; 1 µM).
The remaining binding of c1cncc(-c2cccc(Nc3nccc(NC4CCCCC4)n3)c2)c1 is reported as 16% (binding; competition with immobilised ligand; 10 µM).
CC1CCCN1c1nccc(-c2cnn3ncccc23)n1 (stereo not drawn) gave a remaining binding of 100% (binding; 1 µM).
For Cc1cnc(Nc2ccc(C(=O)N3CCC(N4CCCC4)CC3)cc2)nc1-c1cc2ccccc2s1, the remaining binding was 4.1% (binding; competition with immobilised ligand; 1 µM).
CN(C)c1nccc(-c2cnc3ncccn23)n1 gave a remaining binding of 65% (binding; 1 µM).
CCCCN(CCCC)C(=O)CN1C[C@@H](c2cc(OC)c3c(c2)OCO3)[C@H](C(=O)O)[C@H]1CC(C)(C)CCC has a remaining binding of 98.3% (cell-free assay; competition with immobilised ligand; 1 µM).
O=C(Nc1c[nH]nc1C(=O)NC1CCNCC1)c1cc(F)cc(F)c1 gave a remaining binding of 71% (binding; competition with immobilised ligand; 1 µM).
CN(CCCC(F)(F)F)c1nccc(-c2cnn3ncccc23)n1 gave a remaining binding of 100% (binding; 1 µM).
CCS(=O)(=O)c1cc2cc(C[C@@](O)(CC(C)(C)c3ccc(F)cc3C(N)=O)C(F)(F)F)[nH]c2cn1 has a remaining binding of 84% (cell-free assay; competition with immobilised ligand; 1 µM).
Nc1ncc2c(n1)-c1c([nH]c3ccc(C#CC4CC4)cc13)CCCC2 gave a remaining binding of 77% (binding; competition with immobilised ligand; 1 µM).
With CC1=C(C#N)C(c2ccc3c(c2)c(NC(=O)c2ccccc2C)nn3C)C(C#N)=C(C)N1 the remaining binding was 72% (cell-free assay; competition with immobilised ligand; 1 µM).
The remaining binding of COc1cnc(Nc2cccc(S(N)(=O)=O)c2)nc1N1CCN(c2ccccc2)CC1 is reported as 75% (binding; competition with immobilised ligand; 1 µM).
The remaining binding of N[C@@H]1CCN(c2nccc(-c3cnn4ncccc34)n2)C1 is reported as 100% (binding; 1 µM).
O=C(NCc1ncc(C(F)(F)F)cc1Cl)c1ccc2c(c1)C1(CCS(=O)(=O)CC1)[C@@H](C1CC1)N2S(=O)(=O)c1ccc(F)cc1 gave a remaining binding of 71% (cell-free assay; competition with immobilised ligand; 1 µM).
With O=C(c1ccc(Nc2nccc(-c3cc4ccccc4s3)n2)cc1)N1CCC(N2CCCC2)CC1 the remaining binding was 59% (binding; competition with immobilised ligand; 1 µM).
